HSP90 inh: blocks HSP90-mediated luciferase refolding in reticulocyte lysate. Rabbit reticulocyte lysate, luciferase refolding luminescence, 3 h. inhibition, % at 5.6 µM. actives 0.91% (n = 290,000);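 active means inhibition above the screen-wide mean plus 3 SD, computed separately per campaign, cut at about 16% in these data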;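 further: 0% = DMSO wells and 100% = 60 µM geldanamycin wells; inhibitors lower the luminescence because luciferase stays unfolded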
DNA FID counter: counter-screen for HCV NS3 helicase inhibitors: DNA intercalator displacement. DNA fluorescent intercalator displacement, fluorescence. inhibition, % at 7.9 µM. actives 0.17% (n = 290,000). AID 1845; in the data active means inhibition above about 37%;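 further: 0% = vehicle and 100% = reference compound; higher means more ethidium bromide displaced from hairpin DNA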
HCV NS3 hel inh: inhibitors of Hepatitis C virus NS3 helicase. AID 1800. NS3 helicase DNA unwinding, Cy5 molecular beacon fluorescence. inhibition, % at 10.9 µM. actives 0.56% (n = 290,000);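 active means inhibition above the mean of all tested compounds plus 3 SD, set per campaign, cut at about 35% in these data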;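 further: 0% = DMSO wells and 100% = thioflavine S control wells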
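System: HCV NS3 helicase fragment; control set: DMSO and thioflavine S; technique: Cy5 fluorescence at 0 and 60 min, beacon hairpin quenching; reagent: beacon DNA duplex substrate plus ATP; replicates: singlicate; schedule: 1 h reaction at 25 °C, ATP-initiated; medium: MOPS buffer pH 6.5 with MgCl2, DTT, Tween20, BSA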
HSF1 inhib: HSF1 inhibition. activity change, negative = inhibition, % at 7.5 µM (by protocol). NIH3T3-HGL HSE-luciferase, MG132-induced, luminescence 8 h; active compounds read low. actives 0.77% (n = 300,000);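 active means more than half of replicate wells show activity change below -50%, luminescence cut by over half; inconclusive means some wells, but at most half, below -50%; inactive means no replicate well below -50%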;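 further: luciferase reports HSF-1 transcriptional activity via heat shock element; 0% = median of DMSO wells and -100% = zero luminescence signal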
HSF-1 act: increases HSF-1 driven luciferase reporter signal. NIH3T3-HGL HSF-1 luciferase reporter, MG132, 8 h; 100% = twice DMSO control signal. actives 1.7% (n = 300,000). activation, % at 9 µM;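 active means mean replicate activation of at least 50% with a set share of replicates each reaching 50%; inconclusive means only one of those two conditions met; inactive means mean below 50% and too few replicates reaching it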;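 further: 0% = median of the neutral control wells and 100% = twice that signal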
core dimer inh: HCV core protein dimerization inhibition | TR-FRET GST/Flag-core106 dimerization, 1536-well | inhibition, % at 5 µM | actives 0.33% (n = 300,000) | AID 1899;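 active means inhibition above the mean of all tested compounds plus 3 SD, set per screening campaign, cut at about 45% in these data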
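Material: GST/Flag-tagged HCV core106 proteins. Incubation: 4 h, 22.5 °C incubation. Read-out basis: inhibition (%) from 671 over 617 nm ratio. Measured by: TR-FRET, excitation 340 nm, emission 617 and 671 nm.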
Numbers without * were called inactive; ? = inconclusive; nt = no result given. Rows were chosen to be rich in hits. Some 3.9% of all compounds tested hit in one or more screens of this group.

SMILES	HSP90 inh	DNA FID counter	HCV NS3 hel inh	HSF1 inhib	HSF-1 act	core dimer inh
O=C(NNS(=O)(=O)c1ccccc1)C1CCCCC1	-2	-3	1	1	10	12
C#CCSc1nnc(-c2ccc(C)cc2)o1	4	-3	0	37	61*	1
CCOC(=O)c1[nH]c(C)c(C(=O)NCc2cccnc2)c1C	1	-2	16	-3	4	-4
Cc1c(C(=O)c2ccc(Cl)cc2[N+](=O)[O-])c2ccccn2c1CCC#N	-2	3	-11	-10	-8	-7
O=C(NCc1ccccc1C(F)(F)F)C1CC(c2ccc(C(F)(F)F)cc2)=NO1 (stereo unspecified)	nt	nt	nt	-65*	-72	-15
Cc1ccc(C(=O)Nc2cccc(Oc3ccccc3)c2)o1	8	-11	-5	22	58*	4
CN(C)C(=S)Nc1nc2ccccc2s1	0	-3	7	45	83*	nt
COc1cc(NC(=O)c2ccc([N+](=O)[O-])o2)ccc1NC(=O)c1ccco1	3	-13	-3	97	125*	30
CCOC(=O)c1c(N)sc(C(=O)Nc2ccccc2)c1C	8	-9	-5	-4	14	2
COc1cc(/C=N/NC(=O)CC2(C)OCCO2)cc(Br)c1O	1	-7	1	1	4	-9
Cc1nc(SCC(=O)c2ccccc2)c(C#N)c(-c2ccco2)c1C(=O)NCc1ccco1	-2	-3	33	52	76*	11
Nc1c(S(=O)(=O)c2ccccc2)c2nc3ccccc3nc2n1CCN1CCOCC1	3	-12	7	0	-5	-5
CC(C)NC(=O)NS(=O)(=O)c1cnccc1N1CCCCC1	0	1	-1	27	51*	1
CC(C)CCNC(=O)c1cc(-c2ccco2)nc2ccccc12	7	-15	8	2	0	-2
O=C(NC1CCCCC1)c1cccc(OCc2ccccc2)c1	3	-23	2	6	1	-3
CCc1c(C)nc(SCC(=O)Nc2cccc(Br)c2)[nH]c1=O	2	-6	-7	21	57*	0
COc1nc(-c2ccccc2)ccc1-c1noc(COc2ccccc2)n1	-3	-1	9	-68*	-74	2
COc1ccc(C2CC(=O)C3=C(C2)Nc2ncnn2C3c2ccccc2)cc1 (stereo unspecified)	1	-14	-7	40	81*	-1
Cc1ccc(-c2nnc(SCC(=O)Nc3nccs3)n2N)cc1	-2	-3	-4	-61*	-64	0
CC(NCC(O)c1ccc([N+](=O)[O-])cc1)C12CC3CC(CC(C3)C1)C2 (stereo unspecified)	5	38*	-25	-2	4	3
COC(=O)c1ccc(COc2ccc(C)c(C)c2)o1	17*	-11	3	22	45	-4
CCCCNC(=O)CCC(=O)Nc1ccc2nc(N3CCN(C)CC3)cc(C)c2c1	1	5	1	-5	1	-1
Cc1ccc(CNC(=O)Cn2ccc3ccccc3c2=O)o1	0	-5	-2	13	64*	-1
CCc1nnc(N/N=C/c2cc(Br)c(O)cc2O)n1N	7	7	3	40	57*	-16
CCOCCCNC(=O)CCCn1nc(C)n2c(cc3sccc32)c1=O	-2	-14	4	1	-9	-8
SMILES	HSP90 inh	DNA FID counter	HCV NS3 hel inh	HSF1 inhib	HSF-1 act	core dimer inh
Cc1cc(C)nc(/N=C(\N)Nc2ccc3c(c2)OCCO3)n1	-3	-6	5	-54*	-60	0
O=C(CCCNC(=O)/C(=C\c1ccccc1F)NC(=O)c1ccccc1)OCc1ccccc1	-1	-28	-2	-56*	-65	1
CCOc1ccc(NC(=O)C2CC(=O)N3CCCN=C3S2)cc1 (stereo unspecified)	3	-9	6	22	54*	50*
COC(=O)C1C/C(=N/NS(=O)(=O)c2ccc(C)cc2)CS1 (stereo unspecified)	-6	-11	4	-23	-33	nt
Cc1cc(C)c2sc(NC(=O)c3ccc([N+](=O)[O-])o3)nc2c1	2	-2	-111	54	77*	4
Cc1cccc(-c2cc3nc(C)cc(NCCCN(C)C)n3n2)c1	-1	35	-3	4	5	1
CCc1ccc(-c2cc(C(F)(F)F)n3nc(C(=O)Nc4cnn(Cc5ccccc5C)c4)cc3n2)s1	-2	3	3	-1	-15	0
CC(=O)Nc1cc(C(=O)N(C)Cc2ccco2)ccc1Sc1ccc(C)cc1	-6	-34	2	-81*	-85	-4
Oc1ccc2ccccc2c1CN1CCN(c2ccccc2F)CC1	-1	3	-1	73	84*	nt
COc1ccc(NC(=O)CSc2nc(N)c3cc4c(nc3n2)CCCC4)cc1	4	-18	-5	41	58*	10
C#CCOCCOCCOCCNc1nc(N2CCN(C(=O)[C@H]([C@@H](C)CC)n3cc([C@@H](N)Cc4ccc(O)cc4)nn3)CC2)nc(N2CCN(C(=O)[C@H](CCCCN)n3cc([C@@H](N)CC(C)C)nn3)CC2)n1	9	45*	-57	15	36	0
CC(=O)Nc1sc(C)c(C)c1C(=O)OCCOc1ccccc1	2	-18	-17	31	62*	-6
COc1ccc2oc(=Nc3cc(F)ccc3F)c(C(N)=O)cc2c1	-1	-2	4	34	70*	2
O=C(Nc1ccc2c(c1)OCO2)c1cccc2c1C(=O)N(Cc1cccnc1)C2	5	-10	1	-2	-10	54*
O=C(O)Cc1sc(Nc2ccccc2)nc1-c1ccc(Cl)cc1	0	5	12	16	31	-1
Cc1c(NC(=O)COC(=O)c2ccc(S(=O)(=O)N3CCOCC3)cc2)c(=O)n(-c2ccccc2)n1C	-1	-10	6	-7	4	-2
CCOC(=O)CCNC(=O)N1CCC(CCOc2ccccc2)(C(=O)OCC)CC1	3	-39	2	0	17	-4

Source: PubChem BioAssay (several laboratories)
